One experiment deals with Aminopeptidase N (Homo sapiens, UniProt P15144). Briefly: Inhibition of APN by spectrophotometric assay.
Sequence of Aminopeptidase N (P15144 whole entry): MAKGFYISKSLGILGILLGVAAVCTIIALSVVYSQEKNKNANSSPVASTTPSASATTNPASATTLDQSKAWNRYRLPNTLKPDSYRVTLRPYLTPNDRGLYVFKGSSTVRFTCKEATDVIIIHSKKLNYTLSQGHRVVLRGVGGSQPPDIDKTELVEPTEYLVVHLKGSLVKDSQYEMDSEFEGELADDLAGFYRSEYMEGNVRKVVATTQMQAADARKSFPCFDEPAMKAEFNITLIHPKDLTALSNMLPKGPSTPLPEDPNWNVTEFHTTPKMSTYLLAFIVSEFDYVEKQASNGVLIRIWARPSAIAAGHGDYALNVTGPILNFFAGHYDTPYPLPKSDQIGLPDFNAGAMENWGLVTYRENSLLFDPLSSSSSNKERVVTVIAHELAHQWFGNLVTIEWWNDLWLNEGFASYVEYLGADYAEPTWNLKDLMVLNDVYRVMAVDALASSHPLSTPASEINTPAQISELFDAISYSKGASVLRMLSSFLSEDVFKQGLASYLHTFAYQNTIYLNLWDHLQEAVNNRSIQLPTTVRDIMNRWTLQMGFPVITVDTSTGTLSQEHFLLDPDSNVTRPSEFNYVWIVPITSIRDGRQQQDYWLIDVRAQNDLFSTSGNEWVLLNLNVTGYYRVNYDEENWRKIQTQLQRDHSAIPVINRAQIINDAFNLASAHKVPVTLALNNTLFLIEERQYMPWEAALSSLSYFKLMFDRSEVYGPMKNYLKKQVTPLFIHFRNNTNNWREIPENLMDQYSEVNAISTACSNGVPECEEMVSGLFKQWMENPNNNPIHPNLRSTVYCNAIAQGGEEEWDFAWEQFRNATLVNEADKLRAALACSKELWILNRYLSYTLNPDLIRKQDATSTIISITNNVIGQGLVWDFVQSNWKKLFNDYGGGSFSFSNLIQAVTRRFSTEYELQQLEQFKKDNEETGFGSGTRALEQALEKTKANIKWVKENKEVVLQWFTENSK
Conditions: not given
The method in brief:
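Enzyme and compound preincubated 30 min at 37 °C in 50 mM sodium phosphate buffer, pH 7.2. L-leucine p-nitroanilide substrate was then added for a further 60 min at 37 °C, and absorbance was read at 405 nm. The no-compound well was taken as 100% and the enzyme-only well as blank. Inhibition % = (OD100% − ODcompound)/(OD100% − ODblank) × 100.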
Sequence of 72 kDa type IV collagenase (P08253 whole entry): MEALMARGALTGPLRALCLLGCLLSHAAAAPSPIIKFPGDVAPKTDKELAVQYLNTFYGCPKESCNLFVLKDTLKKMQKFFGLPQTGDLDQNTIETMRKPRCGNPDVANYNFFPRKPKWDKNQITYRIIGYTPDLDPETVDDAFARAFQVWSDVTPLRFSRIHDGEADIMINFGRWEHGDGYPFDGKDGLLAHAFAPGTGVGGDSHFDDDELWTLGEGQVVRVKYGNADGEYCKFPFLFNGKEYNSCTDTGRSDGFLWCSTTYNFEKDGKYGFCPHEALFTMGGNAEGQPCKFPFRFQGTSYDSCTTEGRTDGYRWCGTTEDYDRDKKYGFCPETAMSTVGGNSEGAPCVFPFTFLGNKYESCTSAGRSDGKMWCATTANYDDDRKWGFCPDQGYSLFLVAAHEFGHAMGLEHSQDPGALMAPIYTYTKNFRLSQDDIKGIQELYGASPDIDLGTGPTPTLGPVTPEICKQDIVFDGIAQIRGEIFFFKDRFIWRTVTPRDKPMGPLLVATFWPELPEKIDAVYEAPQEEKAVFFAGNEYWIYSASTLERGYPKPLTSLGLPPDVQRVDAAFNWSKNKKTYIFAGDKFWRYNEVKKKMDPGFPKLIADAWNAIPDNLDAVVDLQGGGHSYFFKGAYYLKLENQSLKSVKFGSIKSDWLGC
For orientation: IC50 means the concentration needed to halve the response being measured. `CS(=O)(=O)N1C[C@H](O)C[C@H]1C(=O)NO` gave an IC50 of 26.3 µM.
`COC(=O)[C@@H]1C[C@@H](OC(=O)c2ccccc2)CN1S(=O)(=O)c1ccc(C)cc1`: the IC50 is 24.8 µM.
Same read-out and setting: under `COC(=O)[C@@H]1C[C@@H](OC(=O)c2ccc(Cl)cc2)CN1S(=O)(=O)c1ccc(C)cc1` stands 51.2 µM.
As to `COC(=O)[C@@H]1C[C@@H](OC(=O)/C=C/c2ccccc2)CN1S(=O)(=O)c1ccccc1`, the IC50 is 135 µM.
The same measure, in the same setting: the result for `COC(=O)[C@@H]1C[C@@H](OC(=O)/C=C/c2ccccc2)CN1S(=O)(=O)c1ccc(C)cc1` reads 169 µM; that for `COC(=O)[C@@H]1C[C@@H](OC(=O)/C=C/c2ccccc2)CN1S(C)(=O)=O`, 114 µM.
On the same count and under the same terms, under `COC(=O)[C@@H]1C[C@@H](OC(=O)c2ccc(Cl)cc2)CN1S(=O)(=O)c1ccccc1` stands 36.4 µM; under `COC(=O)[C@@H]1C[C@@H](OS(=O)(=O)c2ccc(C)cc2)CN1S(=O)(=O)c1ccccc1`, 61.3 µM; under `COC(=O)[C@@H]1C[C@@H](OS(C)(=O)=O)CN1S(=O)(=O)c1ccccc1`, 39.5 µM.
On the same count and under the same terms, the result for `COC(=O)[C@@H]1C[C@@H](OS(=O)(=O)c2ccccc2)CN1S(=O)(=O)c1ccc(C)cc1` reads 74.6 µM.
Consider `COC(=O)[C@@H]1C[C@@H](OS(C)(=O)=O)CN1S(=O)(=O)c1ccc(C)cc1`, for which the midpoint of inhibition, the IC50, lay at 41.4 µM.
For `COC(=O)[C@@H]1C[C@@H](OS(=O)(=O)c2ccc(C)cc2)CN1S(C)(=O)=O`, the IC50 turned out to be 68.9 µM.
Compound `O=C(NO)[C@@H]1C[C@@H](O)CN1S(=O)(=O)c1ccccc1` yielded an IC50 of 33.5 µM.
For `COC(=O)[C@@H]1C[C@@H](OC(=O)c2ccc(Cl)cc2)CN1S(C)(=O)=O`, the IC50 is 47.5 µM.
Still for that read-out and setting: the result for `COC(=O)[C@@H]1C[C@@H](OS(=O)(=O)c2ccccc2)CN1S(C)(=O)=O` reads 28.4 µM; that for `COC(=O)[C@@H]1C[C@@H](OS(=O)(=O)c2ccccc2)CN1S(=O)(=O)c1ccccc1`, 47.3 µM; that for `COC(=O)[C@@H]1C[C@@H](OS(=O)(=O)c2ccc(C)cc2)CN1S(=O)(=O)c1ccc(C)cc1`, 101 µM.
Same read-out and setting: under `COC(=O)[C@@H]1C[C@@H](OC(=O)c2ccccc2)CN1S(C)(=O)=O` stands 53.6 µM; under `COC(=O)[C@@H]1C[C@@H](OC(=O)c2ccccc2)CN1S(=O)(=O)c1ccccc1`, 43.8 µM; under `Cc1ccc(S(=O)(=O)N2C[C@H](O)C[C@H]2C(=O)NO)cc1`, 21.7 µM.
`COC(=O)[C@@H]1C[C@@H](OS(C)(=O)=O)CN1S(C)(=O)=O` displayed an IC50 of 31.6 µM.

The next experiment addresses 72 kDa type IV collagenase (Homo sapiens, UniProt P08253). Briefly: Inhibition of MMP2 by microtiter plate fluorimetric assay. The following applies: in the assay text read “spectrophotometric” for “fluorimetric”. The procedure, abridged:
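Enzyme and compound preincubated 30 min at 37 °C in 50 mM sodium borate buffer, pH 8.5. Substrate was added for a further 60 min at 37 °C, then 0.03% picrylsulfonic acid for 20 min at room temperature. Absorbance was read at 450 nm. The no-compound well was taken as 100% and the enzyme-only well as blank. Inhibition % = (OD100% − ODcompound)/(OD100% − ODblank) × 100.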
In the case of `CS(=O)(=O)N1C[C@H](O)C[C@H]1C(=O)NO`, inhibition was half-maximal at 0.02 µM (IC50).
Same read-out and setting: the result for `COC(=O)[C@@H]1C[C@@H](OC(=O)c2ccccc2)CN1S(=O)(=O)c1ccc(C)cc1` reads 3.2 µM; that for `COC(=O)[C@@H]1C[C@@H](OC(=O)c2ccc(Cl)cc2)CN1S(=O)(=O)c1ccc(C)cc1`, 2.2 µM.
Same read-out and setting: under `COC(=O)[C@@H]1C[C@@H](OC(=O)/C=C/c2ccccc2)CN1S(=O)(=O)c1ccccc1` stands 0.09 µM.
Consider `COC(=O)[C@@H]1C[C@@H](OC(=O)/C=C/c2ccccc2)CN1S(=O)(=O)c1ccc(C)cc1`, for which the midpoint of inhibition, the IC50, lay at 0.04 µM.
Same read-out and setting: the result for `COC(=O)[C@@H]1C[C@@H](OC(=O)/C=C/c2ccccc2)CN1S(C)(=O)=O` reads 0.5 µM; that for `COC(=O)[C@@H]1C[C@@H](OC(=O)c2ccc(Cl)cc2)CN1S(=O)(=O)c1ccccc1`, 2.7 µM.
`COC(=O)[C@@H]1C[C@@H](OS(=O)(=O)c2ccc(C)cc2)CN1S(=O)(=O)c1ccccc1` gave an IC50 of 0.04 µM.
For `COC(=O)[C@@H]1C[C@@H](OS(C)(=O)=O)CN1S(=O)(=O)c1ccccc1`, the IC50 turned out to be 1.3 µM.
The same measure, in the same setting: the result for `COC(=O)[C@@H]1C[C@@H](OS(=O)(=O)c2ccccc2)CN1S(=O)(=O)c1ccc(C)cc1` reads 0.05 µM.
On the same count and under the same terms, under `COC(=O)[C@@H]1C[C@@H](OS(C)(=O)=O)CN1S(=O)(=O)c1ccc(C)cc1` stands 0.2 µM; under `COC(=O)[C@@H]1C[C@@H](OS(=O)(=O)c2ccc(C)cc2)CN1S(C)(=O)=O`, 0.2 µM.
With `O=C(NO)[C@@H]1C[C@@H](O)CN1S(=O)(=O)c1ccccc1`, the IC50 is 0.004 µM.
Turning to `COC(=O)[C@@H]1C[C@@H](OC(=O)c2ccc(Cl)cc2)CN1S(C)(=O)=O`, the IC50 stood at 1.5 µM.
The compound `COC(=O)[C@@H]1C[C@@H](OS(=O)(=O)c2ccccc2)CN1S(C)(=O)=O` had an IC50 of 0.7 µM.
On the same count and under the same terms, under `COC(=O)[C@@H]1C[C@@H](OS(=O)(=O)c2ccccc2)CN1S(=O)(=O)c1ccccc1` stands 0.01 µM; under `COC(=O)[C@@H]1C[C@@H](OS(=O)(=O)c2ccc(C)cc2)CN1S(=O)(=O)c1ccc(C)cc1`, 0.007 µM; under `COC(=O)[C@@H]1C[C@@H](OC(=O)c2ccccc2)CN1S(C)(=O)=O`, 5.2 µM.
As to `COC(=O)[C@@H]1C[C@@H](OC(=O)c2ccccc2)CN1S(=O)(=O)c1ccccc1`, half-maximal inhibition (IC50) required 3.5 µM.
On the same count and under the same terms, the result for `Cc1ccc(S(=O)(=O)N2C[C@H](O)C[C@H]2C(=O)NO)cc1` reads 0.002 µM; that for `COC(=O)[C@@H]1C[C@@H](OS(C)(=O)=O)CN1S(C)(=O)=O`, 8.9 µM.

For the origin of these results see ChEMBL document CHEMBL1140058, “Synthesis of new sulfonyl pyrrolidine derivatives as matrix metalloproteinase inhibitors” (Bioorg Med Chem, 2008).
